LANA-H2B inh: blocks KSHV LANA binding to histone H2A/H2B; Q9QR71; 320,000 compounds, 0.6% hits; cell-free LANA-H2A/H2B peptide, fluorescence polarization; inhibition, % (concentration not given with the values); AID 2629; in the data active means inhibition mostly above about 10%, no sharp cut-off; inactive means mostly below about 6.7%
HDAC3 inh: human HDAC3 inhibition; recombinant HDAC3, fluorogenic peptide/trypsin coupled, fluorescence; inhibition, % at 8.3 µM; 320,000 compounds, 0.15% hits; AID 2718; in the data active means inhibition above about 26%, passing the limit was not always enough; inconclusive means no clear call, values can overlap the other calls
T cell HTS: modulates CD8 T cell binding to vesicles; 2C CD8+ T cell-vesicle binding, flow cytometry; active compounds read low; response (vesicle binding), % at 7 µM; 330,000 compounds, 0.068% hits; AID 2052;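 active means response, share of CD8 T cells binding vesicles, and their 90th percentile fluorescence all below set limits, cut at about 80% in these data, passing the limit was not always enough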;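 further: values below 100% mean blocked vesicle binding to the CD8+ T cells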
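Test system: purified 2C TCR transgenic mouse naive CD8+ T cells. Probe or stimulus: QL9-peptide-loaded Drosophila micro-vesicles bearing Ld, ICAM-1 and B7-1. Incubation: binding step 1.5 h, 37 °C, antibody labelling 20 min, ice. Measured by: flow cytometry of vesicle-bound cells.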
DSG3 Ab inh: blocks pemphigus antibody binding to human desmoglein-3. P32926. DSG3-coupled beads, scFv-anti-DSG3-GFP binding, flow cytometry; active compounds read low. binding (percent of control), % at 10 µM. 310,000 compounds, 0.48% hits. AID 588358;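 active means binding more than 3 SD below its plate's average and above zero; inconclusive means below that plate limit but binding exactly zero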;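 further: hits lower antibody fragment binding to DSG3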
Target sequence (P32926 whole entry, looked up, the tested form may be a part): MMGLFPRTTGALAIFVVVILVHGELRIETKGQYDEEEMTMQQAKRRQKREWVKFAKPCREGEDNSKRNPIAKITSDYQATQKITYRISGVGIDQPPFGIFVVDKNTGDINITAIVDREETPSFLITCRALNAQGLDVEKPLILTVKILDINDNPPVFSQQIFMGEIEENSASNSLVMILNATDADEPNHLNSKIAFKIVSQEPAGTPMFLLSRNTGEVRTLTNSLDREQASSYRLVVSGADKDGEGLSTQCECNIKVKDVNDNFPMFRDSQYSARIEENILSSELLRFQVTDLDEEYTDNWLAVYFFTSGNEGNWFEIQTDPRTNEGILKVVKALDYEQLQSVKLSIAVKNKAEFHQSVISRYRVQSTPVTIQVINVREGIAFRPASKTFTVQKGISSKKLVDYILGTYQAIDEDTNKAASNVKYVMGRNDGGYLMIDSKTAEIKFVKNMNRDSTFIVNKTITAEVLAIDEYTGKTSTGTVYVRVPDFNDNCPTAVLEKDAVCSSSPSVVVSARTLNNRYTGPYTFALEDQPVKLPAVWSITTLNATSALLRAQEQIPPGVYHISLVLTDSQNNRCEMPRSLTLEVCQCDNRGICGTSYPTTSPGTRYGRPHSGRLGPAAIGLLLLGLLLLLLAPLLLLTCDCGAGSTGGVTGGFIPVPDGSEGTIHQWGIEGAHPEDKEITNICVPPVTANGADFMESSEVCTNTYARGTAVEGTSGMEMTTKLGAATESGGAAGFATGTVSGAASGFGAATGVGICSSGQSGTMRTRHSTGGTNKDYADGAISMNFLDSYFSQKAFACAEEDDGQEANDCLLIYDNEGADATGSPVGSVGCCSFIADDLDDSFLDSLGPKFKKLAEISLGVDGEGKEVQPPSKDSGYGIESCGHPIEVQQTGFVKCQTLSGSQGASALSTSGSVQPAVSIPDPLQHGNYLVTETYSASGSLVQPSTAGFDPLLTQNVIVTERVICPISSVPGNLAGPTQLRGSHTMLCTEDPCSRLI
Arrestin-AP2 inh: human beta-arrestin and AP2 interaction inhibition. FITC-arrestin peptide / GST-AP2 beads, flow cytometry; AP2 beta2 appendage carries R879A mutation. inhibition, % at 10 µM. 340,000 compounds, 0.31% hits. AID 504490;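 active means inhibition above a set limit, near 3 SD of compounds lacking own fluorescence, cut at about 54% in these data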;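 further: plate controls were DMSO wells for no effect and 5 µM unlabelled arrestin peptide for full effect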
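System: GST-AP2 R879A glutathione beads | Also added: FITC-arrestin peptide, 50 nM | Times: 12 min plus 1 h, RT | Signal: Bead flow cytometry, FITC channel | Buffer or medium: PBS with 0.05% Tween 20 and 0.1% BSA | Read-out basis: Percent drop in bead-associated FITC signal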
Arr AP2 CP1: human beta-arrestin and AP2 interaction inhibition, cherry pick; shares compounds with Arrestin-AP2 inh; GST-AP2 beads, FITC arrestin peptide binding, flow cytometry; GST-fused beta2-adaptin appendage, R879A mutant; inhibition, % at 10 µM; 1,300 compounds, 2% hits;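 active means inhibition above a set limit, roughly 3 SD of non-fluorescent compound noise, cut at about 38% in these data; inactive means inhibition at or below that limit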;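 further: loss of bead fluorescence from 50 nM FITC arrestin peptide bound to appendage; 0% = negative control wells and 100% = excess unlabelled arrestin peptide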
GST GSH counter: GST-GSH bead binding interference, counter-screen; 1,300 compounds, 2% hits; GST-fluorescein binding to GSH beads, fluorescence; shares compounds with Arrestin-AP2 inh; inhibition, % at 10 µM; AID 588338;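 active means inhibition above 50%, about 3 SD of the inhibition seen with non-fluorescent compounds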;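 further: fluorescein maleimide labelled GST captured on 4 micron glutathione beads; higher means more loss of bead fluorescence from quenching or blocked binding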
* hit, by the source's call; i = inactive; ? = inconclusive; . = not tested or not shown. Shown are actives, neighbours in structure and some others; about 1.5% of the full set was active somewhere.

SMILES	LANA-H2B inh	HDAC3 inh	T cell HTS	DSG3 Ab inh	Arrestin-AP2 inh	Arr AP2 CP1	GST GSH counter
COc1ccc(N2CCN(C(CNC(=O)C(=O)NC3CCCC3)c3ccco3)CC2)cc1 (stereo not drawn)	4.2	0.8	781.4	?	-2.9	.	.
CCC(C)NC(=O)c1cc(-c2ccc3c(c2)OCO3)on1 (stereo not drawn)	-0.4	7.1	240.9	87.1	21.1	.	.
COc1ccc(C(=O)Nc2cccc(S(=O)(=O)NC3=NCCC3)c2)cc1OC	4.1	-0.9	177.4	95.8	-6.0	.	.
O=C(Nc1cccc(C(F)(F)F)c1)Nn1cnnc1	-2.8	6.0	340.8	99.6	20.5	.	.
O=C(c1ccccc1F)N(NC(=O)C(O)(c1ccccc1)c1ccccc1)c1ccccc1	0.8	1.3	474.2	125.0	87.0*	-7.0	2.0
COc1cc([N+](=O)[O-])cc(/C=N\NC(=O)C2COc3ccccc3O2)c1O (stereo not drawn)	-0.8	16.4	544.2	94.3	4.1	.	.
CCCCn1c(N)c(NCC(C)C)c(=O)[nH]c1=O	-2.5	-1.9	680.5	98.3	56.9*	-8.5	0.3
COc1ccc(CN(C)C[C@H]2OCCCC[C@@H](C)Oc3ccc(NC(=O)c4ccccc4)cc3C(=O)N([C@H](C)CO)C[C@@H]2C)cc1	.	.	.	109.9	.	.	.
O=C(N/N=C/c1cccc([N+](=O)[O-])c1)C1COc2ccccc2O1 (stereo not drawn)	-1.2	4.1	257.3	108.4	58.0*	-5.0	1.2
CSCCC(NS(=O)(=O)c1ccc(C)cc1)C(=O)NCC(C)(C)N1CCOCC1 (stereo not drawn)	-4.0	1.4	605.6	98.4	-11.7	.	.
CC(NC(=O)CCC(=O)NC(C)c1ccccc1)c1ccccc1 (stereo not drawn)	1.3	-2.0	252.4	95.8	-3.4	.	.
O=C(CN1C(=O)NC2(CCCC2)C1=O)N1CCN(c2ccccc2O)CC1	1.7	0.8	354.8	100.0	35.5	.	.
Cc1cc(NC(=O)c2c(F)cccc2F)n(-c2nc3ccccc3[nH]2)n1	-0.1	1.0	464.6	97.9	13.5	10.6	-4.0
CCCCCn1cnc2c(sc3nc4c(cc32)CSC(C)(C)C4)c1=O	-1.4	-1.5	296.0	108.8	28.6	.	.
O=C(Nc1nc(-c2cccnc2)cs1)c1cccc([N+](=O)[O-])c1	2.4	-1.2	215.9	99.5	38.7	.	.
COC(=O)C1=C(C(C)=O)C(c2ccc(C(=O)OC)cc2)n2nnnc2N1 (stereo not drawn)	-3.3	3.3	253.4	112.8	99.7*	4.5	-5.0
CCOC(=O)c1cc2c(ccn2C)n1Cc1ccc(Cl)cc1	-3.0	8.0	646.5	96.1	54.3*	-8.5	-2.5
CCN(CC)/C(Sc1ccccc1)=C(/C(Cl)=C(Cl)Cl)[N+](=O)[O-]	2.9	2.1	339.0	106.8	6.8	.	.
O=C(NCCN1CCOCC1)C1CCC(=O)N1Cc1ccccc1Cl (stereo not drawn)	-2.1	2.5	215.1	100.4	12.0	10.3	-2.2
O=C(CN1C(=O)NC2(CCCCC2)C1=O)N1CCN(c2ncccn2)CC1	-2.4	-1.3	472.7	?	9.8	.	.
COCCN(C(=O)c1cccc(OC)c1)c1nnc(-c2ccncc2)s1	0.1	-0.4	235.6	94.1	9.1	.	.
Cc1ccccc1NS(=O)(=O)c1nnc(NC(=O)c2ccccc2C)s1	3.1	3.3	490.9	111.1	2.0	.	.
CCCNC(=O)c1oc2ccc3c(c2c1C)C(O)CC(C)(C)O3 (stereo not drawn)	-2.6	-44.6	172.0	102.6	28.2	.	.
O=C1CC(c2ccco2)CC2=C1C1c3ccccc3C(=O)N1c1ccccc1N2 (stereo not drawn)	0.2	-0.1	291.7	98.0	98.6*	5.6	-3.7
CCN1/C(=C2\SC(=S)N(Cc3ccccc3)C2=O)Sc2ccccc21	6.0	-2.0	274.3	91.4	106.9*	8.6	-5.8
SMILES	LANA-H2B inh	HDAC3 inh	T cell HTS	DSG3 Ab inh	Arrestin-AP2 inh	Arr AP2 CP1	GST GSH counter
CCOC(=O)Cc1csc(NC(=O)c2ccc3ccccc3n2)n1	3.4	-1.3	431.2	.	-5.4	.	.
CN(CCc1ccccc1)C(=O)c1ccc(NC(=O)Cc2ccc(NC(=O)C3CCN(C(=O)C4CCC4)CC3)cc2)cc1	.	.	.	103.8	4.3	.	.
CC(C)CC(NC(=O)c1ccc(Cl)cc1)C(=O)O (stereo not drawn)	0.6	4.7	342.0	97.7	-3.2	.	.
O=C(CC(=O)c1ccccc1)Nc1ccc(Cl)cc1	-3.8	-0.1	212.7	94.8	8.4	3.3	6.8
O=C(NCCN1CCOCC1)C1CCC(=O)N1Cc1ccc(F)cc1 (stereo not drawn)	-0.3	0.6	431.6	98.2	-2.3	-5.0	1.2
O=C(CCNC(=O)c1ccc([N+](=O)[O-])cc1)NC1CCCc2ccccc21 (stereo not drawn)	.	.	.	100.5	5.0	.	.
CCOC(=O)C1=C(COC(=O)COc2ccc(C#N)cc2)NC(=O)NC1C (stereo not drawn)	-5.2	-0.9	680.8	.	5.2	2.0	-3.0
CCN(CC)S(=O)(=O)c1ccc(N2CCOCC2)c(NC(=O)c2ccc(=O)[nH]c2)c1	-1.6	9.8	484.4	.	-10.2	.	.
CCOC(=O)C1=C(COC(=O)COc2ccc(C(=O)CC)cc2)NC(=O)NC1C (stereo not drawn)	-3.7	0.2	i	97.5	14.6	-14.3	-0.9
CCOC(=O)N1CCC(NCCNC(=O)c2cccc(F)c2)CC1	7.6	2.0	266.1	104.9	3.7	.	.
O=C(Nc1cccnc1Cl)c1noc2c1CCc1ccccc1-2	-0.8	6.1	171.3	98.3	54.7*	10.3	-15.8
CCNC(=S)/N=C(\N)Nc1nc(C)c2cc(C)ccc2n1	-6.7	.	427.4	118.9	63.6*	-6.5	1.1
NS(=O)(=O)c1ccc(N/N=C/c2ccc(O)c(O)c2O)c([N+](=O)[O-])c1	.	.	.	28.3	77.8*	40.7*	14.4
O=C(NC1CCCCC1)N(CCN1CCCC1)Cc1cc2cc3c(cc2[nH]c1=O)OCCO3	-3.8	-0.5	191.3	142.0	-4.3	.	.
Cc1ccc(CN2C(=O)CCC2C(=O)NCCCN2CCC(C)CC2)cc1 (stereo not drawn)	.	.	.	109.4	-2.7	-1.7	9.6
N#Cc1cn(-c2ccccc2)nc1C(=O)c1ccccc1	-6.6	0.3	574.9	93.8	83.0*	-1.9	-8.5
COC(=O)c1cccc(NC(=O)CN(c2ccc3c(c2)OCO3)S(C)(=O)=O)c1C	-7.0	-1.3	458.1	98.1	61.1*	7.4	4.8
Cc1ccc(C2/C(=C(\O)c3ccc4c(c3)OCCO4)C(=O)C(=O)N2CC2CCCO2)cc1 (stereo not drawn)	3.0	2.0	i	109.0	58.5*	-1.4	-4.5
CCCC(=O)OCCNc1cc(Sc2nc3ccccc3[nH]2)c2nonc2c1[N+](=O)[O-]	-6.2	1.8	440.4	95.7	54.6*	-0.4	6.6

Screening data (PubChem BioAssay)
